Reference: ChEMBL document CHEMBL1154766, “Synthesis and biological evaluation of new podophyllic aldehyde derivatives with cytotoxic and apoptosis-inducing activities” (2010)
Active and inactive are the calls of the source. The calls are words filed in the database; no cut-off is given here.

How the values were obtained:
[1] = system: MDA-MB-231; experiment: Cytotoxicity against human MDA-MB-231 cells after 72 hrs by SRB assay; assay type: functional; conditions: MDA-MB-231, 72 h
Method in brief: (§1)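 SRB growth assay: 5 × 10³ cells/well in RPMI, attached 18 h drug-free, then compound added in DMSO/H₂O 3:7 for 72 h. Fixed with cold 50% TCA 60 min at 4 °C, stained 0.4% SRB in 1% acetic acid 10 min, bound dye solubilized in Tris, OD 490 nm. GI50 from 100[(T−T0)/(C−T0)] = 50; mean of triplicates.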

[2] = system: A549; experiment: Cytotoxicity against human A549 cells after 72 hrs by SRB assay; assay type: functional; conditions: A549, 72 h; method in brief: as §1
[3] = system: HT-29; experiment: Cytotoxicity against human HT-29 cells after 72 hrs by SRB assay; assay type: functional; conditions: HT-29, 72 h; method in brief: as §1
[4] = system: HT-29; experiment: Induction of apoptosis in human HT-29 cells assessed as accumulation at subG1 phase at 1 uM after 24 hrs by flow cytometry; assay type: functional
Method in brief: (§2)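 HT-29 cells incubated at 1 μM for 24, 48 or 72 h alongside untreated controls. (3-5) × 10⁵ cells fixed overnight in 70% ethanol at 4 °C, PBS-washed three times, then treated 1 h at room temperature with 1 mg/mL RNase A and 20 μg/mL propidium iodide. DNA content read by flow cytometry; apoptosis taken as % cells in sub-G1 peak. Representative of three independent experiments.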

[5] = system: HT-29; experiment: Cell cycle arrest in human HT-29 cells assessed as accumulation at G0/G1 phase at 1 uM after 24 hrs by flow cytometry; assay type: functional; method in brief: as §2
[6] = system: HT-29; experiment: Cell cycle arrest in human HT-29 cells assessed as accumulation at S phase at 1 uM after 24 hrs by flow cytometry; assay type: functional; method in brief: as §2
[7] = system: HT-29; experiment: Cell cycle arrest in human HT-29 cells assessed as accumulation at G2/M phase at 1 uM after 24 hrs by flow cytometry; assay type: functional; method in brief: as §2
[8] = system: HT-29; experiment: Induction of apoptosis in human HT-29 cells assessed as accumulation at subG1 phase at 1 uM after 48 hrs by flow cytometry; assay type: functional; method in brief: as §2
[9] = system: HT-29; experiment: Cell cycle arrest in human HT-29 cells assessed as accumulation at G0/G1 phase at 1 uM after 48 hrs by flow cytometry; assay type: functional; method in brief: as §2
[10] = system: HT-29; experiment: Cell cycle arrest in human HT-29 cells assessed as accumulation at S phase at 1 uM after 48 hrs by flow cytometry; assay type: functional; method in brief: as §2
[11] = system: HT-29; experiment: Cell cycle arrest in human HT-29 cells assessed as accumulation at G2/M phase at 1 uM after 48 hrs by flow cytometry; assay type: functional; method in brief: as §2
[12] = system: HT-29; experiment: Induction of apoptosis in human HT-29 cells assessed as accumulation at subG1 phase at 1 uM after 72 hrs by flow cytometry; assay type: functional; method in brief: as §2
[13] = system: HT-29; experiment: Cell cycle arrest in human HT-29 cells assessed as accumulation at G0/G1 phase at 1 uM after 72 hrs by flow cytometry; assay type: functional; method in brief: as §2
[14] = system: HT-29; experiment: Cell cycle arrest in human HT-29 cells assessed as accumulation at S phase at 1 uM after 72 hrs by flow cytometry; assay type: functional; method in brief: as §2
[15] = system: HT-29; experiment: Cell cycle arrest in human HT-29 cells assessed as accumulation at G2/M phase at 1 uM after 72 hrs by flow cytometry; assay type: functional; method in brief: as §2
[16] = system: HT-29; experiment: Induction of microtubule disruption in human HT-29 cells at 1 uM after 24 hrs; assay type: cell-based
Method in brief: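 HT-29 cells on poly-L-lysine coverslips exposed to 1 μM for 24 h, washed in HPEM (pH 6.6), fixed with 4% paraformaldehyde 15 min, permeabilized with 0.5% Triton X-100. Anti-α-tubulin mouse monoclonal (1:150, 1 h) then CY3 anti-mouse IgG (1 h, 4 °C); nuclei DAPI-stained; imaged by confocal microscopy. Representative of at least three experiments.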

Row | SMILES | GI50 [1] [nM] | GI50 [2] [nM] | GI50 [3] [nM] | also measured
1 | CCOC(=O)COC(=O)[C@H]1[C@H](c2cc(OC)c(OC)c(OC)c2)c2cc3c(cc2[C@H](O)[C@H]1CO)OCO3 [ETHOXYCARBONYLMETHYL PICROPODOPHYLLATE] | 160 | 170 | 180 | 
2 | CCCNCC1=Cc2cc3c(cc2[C@@H](c2cc(OC)c(OC)c(OC)c2)[C@@H]1C(=O)OCc1cc(OC)c(OC)c(OC)c1)OCO3 | 6400 | 1900 | 2000 | 
3 | CCOC(=O)[C@@H]1C(C=O)=Cc2cc3c(cc2[C@H]1c1cc(OC)c(OC)c(OC)c1)OCO3 | 540 | 180 | 200 | 
4 | C=CCOC(=O)[C@@H]1C(C=O)=Cc2cc3c(cc2[C@H]1c1cc(OC)c(OC)c(OC)c1)OCO3 | 150 | 30 | 20 | Activity [4]: 0.3%; Activity [5]: 3.9%; Activity [6]: 4.5%; Activity [7]: 91.3%; Activity [8]: 1.8%; Activity [9]: 10.9%; Activity [10]: 3.9%; Activity [11]: 83.4%; Activity [12]: 41.6%; Activity [13]: 33.6%; Activity [14]: 16.8%; Activity [15]: 8%; Activity [16]: Active
5 | CCNCC1=Cc2cc3c(cc2[C@@H](c2cc(OC)c(OC)c(OC)c2)[C@@H]1C(=O)OC)OCO3 | 2600 | 700 | 400 | 
6 | COC(=O)[C@@H]1C(/C=N/c2ccc(OC)cc2)=Cc2cc3c(cc2[C@H]1c1cc(OC)c(OC)c(OC)c1)OCO3 |  | 94 | 9.4 | 
7 | COc1cc([C@@H]2c3cc4c(cc3C=C(C=O)[C@H]2C(=O)OCCCBr)OCO4)cc(OC)c1OC | 170 | 130 | 140 | Activity [4]: 29.2%; Activity [5]: 46.9%; Activity [6]: 9.7%; Activity [7]: 14.2%; Activity [8]: 34.6%; Activity [9]: 38.9%; Activity [10]: 8.4%; Activity [11]: 18.1%; Activity [12]: 67.7%; Activity [13]: 31.6%; Activity [14]: 0.3%; Activity [15]: 0.4%; Activity [16]: inactive
8 | CC/N=C/C1=Cc2cc3c(cc2[C@@H](c2cc(OC)c(OC)c(OC)c2)[C@@H]1C(=O)OC)OCO3 |  | 22 | 2.2 | 
9 | CCOC(=O)COC(=O)[C@@H]1C(C=O)=Cc2cc3c(cc2[C@H]1c1cc(OC)c(OC)c(OC)c1)OCO3 | 110 | 13 | 28 | Activity [4]: 0.5%; Activity [5]: 1%; Activity [6]: 0.9%; Activity [7]: 97.6%; Activity [8]: 6.3%; Activity [9]: 4.7%; Activity [10]: 3.4%; Activity [11]: 85.6%; Activity [12]: 30.6%; Activity [13]: 16.4%; Activity [14]: 19.2%; Activity [15]: 33.8%; Activity [16]: Active
10 | CCC/N=C/C1=Cc2cc3c(cc2[C@@H](c2cc(OC)c(OC)c(OC)c2)[C@@H]1C(=O)OCC)OCO3 | 1200 | 230 | 390 | 
11 | CCCNCC1=Cc2cc3c(cc2[C@@H](c2cc(OC)c(OC)c(OC)c2)[C@@H]1C(=O)OCC)OCO3 | 370 | 230 | 270 | 
12 | COc1cc([C@@H]2c3cc4c(cc3[C@H](O)[C@@H](CO)[C@H]2C(=O)N2CCCC2)OCO4)cc(OC)c1OC [PICROPODOPHYLLIC ACID PYRROLIDINYL AMIDE] | 7800 | 6800 | 7800 | 
13 | CCNC(=O)[C@@H]1C(C=O)=Cc2cc3c(cc2[C@H]1c1cc(OC)c(OC)c(OC)c1)OCO3 | 7100 | 4500 | 8000 | Activity [4]: 25%; Activity [5]: 51.7%; Activity [6]: 9.8%; Activity [7]: 13.5%; Activity [8]: 61.7%; Activity [9]: 33%; Activity [10]: 3%; Activity [11]: 2.3%; Activity [12]: 93.8%; Activity [13]: 5.3%; Activity [14]: 0.5%; Activity [15]: 0.4%; Activity [16]: inactive
14 | COc1cc([C@@H]2c3cc4c(cc3[C@H](O)[C@@H](CO)[C@H]2C(=O)OC/C=C/c2ccccc2)OCO4)cc(OC)c1OC [CINNAMYL PICROPODOPHYLLATE] | 180 | 200 | 150 | 
15 | COc1cc([C@@H]2c3cc4c(cc3C=C(C=O)[C@H]2C(=O)OC/C=C/c2ccccc2)OCO4)cc(OC)c1OC | 130 | 32 | 36 | Activity [4]: 0.4%; Activity [5]: 1.4%; Activity [6]: 1.8%; Activity [7]: 96.4%; Activity [8]: 5.2%; Activity [9]: 5.3%; Activity [10]: 4.2%; Activity [11]: 85.3%; Activity [12]: 33.7%; Activity [13]: 21.1%; Activity [14]: 22%; Activity [15]: 23.2%; Activity [16]: Active
16 | C=CCOC(=O)[C@H]1[C@H](c2cc(OC)c(OC)c(OC)c2)c2cc3c(cc2[C@H](O)[C@H]1CO)OCO3 [ALLYL PICROPODOPHYLLATE] | 110 | 120 | 80 | 

Row | SMILES | GI50 [1] [nM] | GI50 [2] [nM] | GI50 [3] [nM] | also measured
17 | COC(=O)[C@@H]1C(CNc2ccc(C)cc2)=Cc2cc3c(cc2[C@H]1c1cc(OC)c(OC)c(OC)c1)OCO3 | 1500 | 900 | 800 | 
18 | CCNCC1=Cc2cc3c(cc2[C@@H](c2cc(OC)c(OC)c(OC)c2)[C@@H]1C(=O)N1CCCC1)OCO3 | > 20000 | > 20000 | > 20000 | 
19 | COc1ccc(NC(=O)[C@@H]2C(C=O)=Cc3cc4c(cc3[C@H]2c2cc(OC)c(OC)c(OC)c2)OCO4)cc1 | 4600 | 1200 | 800 | Activity [4]: 13.6%; Activity [5]: 48%; Activity [6]: 13.2%; Activity [7]: 25.2%; Activity [8]: 45.2%; Activity [9]: 50.4%; Activity [10]: 1.8%; Activity [11]: 2.6%; Activity [12]: 52.6%; Activity [13]: 36.4%; Activity [14]: 8.4%; Activity [15]: 2.6%; Activity [16]: inactive
20 | COc1cc([C@@H]2c3cc4c(cc3C=C(C=O)[C@H]2C(=O)N2CCCC2)OCO4)cc(OC)c1OC | 8200 | 6600 | 7300 | 
21 | CCCCCCCOC(=O)[C@H]1[C@H](c2cc(OC)c(OC)c(OC)c2)c2cc3c(cc2[C@H](O)[C@H]1CO)OCO3 [HEPTYL PICROPODOPHYLLATE] | 180 | 190 | 160 | 
22 | COC(=O)[C@@H]1C(C=O)=Cc2cc3c(cc2[C@H]1c1cc(OC)c(OC)c(OC)c1)OCO3 [PODOPHYLLIC ALDEHYDE] | 200 | 61 | 38 | 
23 | CCC/N=C/C1=Cc2cc3c(cc2[C@@H](c2cc(OC)c(OC)c(OC)c2)[C@@H]1C(=O)OC)OCO3 | 1300 | 41 | 41 | 
24 | COc1cc([C@@H]2c3cc4c(cc3[C@H](O)[C@H]3COC(=O)[C@H]23)OCO4)cc(OC)c1OC [PODOFILOX] |  | 12 | 24 | 
25 | COC(=O)[C@@H]1C(CNc2ccc(OC)cc2)=Cc2cc3c(cc2[C@H]1c1cc(OC)c(OC)c(OC)c1)OCO3 | 2400 | 1000 | 700 | 
26 | CCCNCC1=Cc2cc3c(cc2[C@@H](c2cc(OC)c(OC)c(OC)c2)[C@@H]1C(=O)OC)OCO3 | 5500 | 1500 | 1000 | 
27 | CCC/N=C/C1=Cc2cc3c(cc2[C@@H](c2cc(OC)c(OC)c(OC)c2)[C@@H]1C(=O)OCc1cc(OC)c(OC)c(OC)c1)OCO3 | 130 | 5.2 | 4.3 | 
28 | COc1ccc(NCC2=Cc3cc4c(cc3[C@@H](c3cc(OC)c(OC)c(OC)c3)[C@@H]2C(=O)N2CCCC2)OCO4)cc1 | > 17000 | 15000 | 15000 | 
29 | CCOC(=O)[C@H]1[C@H](c2cc(OC)c(OC)c(OC)c2)c2cc3c(cc2[C@H](O)[C@H]1CO)OCO3 [ETHYL PICROPODOPHYLLATE] | 90 | 70 | 90 | 
30 | CCNC(=O)[C@H]1[C@H](c2cc(OC)c(OC)c(OC)c2)c2cc3c(cc2[C@H](O)[C@H]1CO)OCO3 | 10000 | 9800 | 10000 | 
31 | COc1cc([C@@H]2c3cc4c(cc3[C@H](O)[C@@H](CO)[C@H]2C(=O)OCCCBr)OCO4)cc(OC)c1OC | 34 | > 17000 | 22 | 
